Data set [1] in a line: Cytotoxicity against mouse N13 cells assessed as cell viability at 0.34 uM incubated for 24 hrs by MTT assay relative to control. The settings on record: read-out: Activity. It counts as functional. The gist of the method: (§1)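 MTT assay (mitochondrial activity). Cells grown at 37 °C, humidified 5% CO2: N13 in RPMI, F98 in DMEM.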
A short description of data set [2]: Cytotoxicity against mouse N13 cells assessed as cell growth inhibition incubated for 24 hrs by MTT assay. Type of data set: functional, cell-based. The conditions noted are these: N13, 24 h. The gist of the method:
as §1

Data set [3] deals with F98. Description: Cytotoxicity against rat F98 cells assessed as cell viability at 0.34 uM incubated for 24 hrs by MTT assay relative to control. It counts as functional. The settings on record: read-out: Activity. The method, boiled down: as §1
In general terms: Tetrazolium dyes change colour on reduction, which living cells bring about.

Data set [4] concerns F98. Description: Cytotoxicity against rat F98 cells assessed as cell growth inhibition incubated for 24 hrs by MTT assay. Type of data set: functional, cell-based. The conditions noted are these: F98, 24 h. The method, boiled down: as §1
Data set [5] is described as follows: Cytotoxicity against mouse N13 cells assessed as cell viability at 0.5 uM incubated for 24 hrs by MTT assay relative to control. Type of data set: functional. The conditions noted are these: read-out: Activity. The gist of the method: as §1
Data set [6] has as its system F98. Description: Cytotoxicity against rat F98 cells assessed as cell viability at 0.5 uM incubated for 24 hrs by MTT assay relative to control. Type of data set: functional. The settings on record: read-out: Activity. The method, boiled down:
as §1

Data set [7] is described as follows: Cytotoxicity against mouse N13 cells assessed as cell viability at 0.36 uM incubated for 24 hrs by MTT assay relative to control. Type of data set: functional. The conditions noted are these: read-out: Activity. The gist of the method: as §1
The subject of data set [8] is F98. Description: Cytotoxicity against rat F98 cells assessed as cell viability at 0.36 uM incubated for 24 hrs by MTT assay relative to control. The settings on record: read-out: Activity. Type of data set: functional. The gist of the method: as §1
Data set [9] is described as follows: Cytotoxicity against mouse N13 cells assessed as cell viability at 0.4 uM incubated for 24 hrs by MTT assay relative to control. The settings on record: read-out: Activity. Type of data set: functional. The gist of the method: as §1
For data set [10], the system named is F98. Description: Cytotoxicity against rat F98 cells assessed as cell viability at 0.4 uM incubated for 24 hrs by MTT assay relative to control. It counts as functional. The settings on record: read-out: Activity. The method, boiled down: as §1
Data set [11] can be described thus: Cytotoxicity against mouse N13 cells assessed as cell viability at 0.28 uM incubated for 24 hrs by MTT assay relative to control. It counts as functional. The conditions noted are these: read-out: Activity. The gist of the method:
as §1

Data set [12] deals with F98. As to the kind of experiment: Cytotoxicity against rat F98 cells assessed as cell viability at 0.28 uM incubated for 24 hrs by MTT assay relative to control. Type of data set: functional. The settings on record: read-out: Activity. The gist of the method:
as §1

A short description of data set [13]: Cytotoxicity against mouse N13 cells assessed as cell viability at 0.31 uM incubated for 24 hrs by MTT assay relative to control. Type of data set: functional. The conditions noted are these: read-out: Activity. The method, boiled down: as §1
Data set [14] relates to F98. As to the kind of experiment: Cytotoxicity against rat F98 cells assessed as cell viability at 0.31 uM incubated for 24 hrs by MTT assay relative to control. Type of data set: functional. The conditions noted are these: read-out: Activity. The method, boiled down: as §1
The test system of data set [15] is F98. As to the kind of experiment: Cytotoxicity in rat F98 cells co-cultured with CM-Dil-labeled mouse N13 cells assessed as decrease in number of rat F98 cells measured after 24 hrs by bright-field microscopy. It counts as functional, cell-based. The settings on record: dose <= 100.0 µg/ml. The gist of the method:
(§2)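 Co-culture. N13 cells pre-labelled with the red membrane dye CM-DiI, then seeded together with F98 cells. Cells exposed to 0, 10 or 100 µg/mL for 24 h. Brightfield and fluorescence images taken on a high-content imager. Cell types separated by automatic segmentation on morphology (N13 rounded, F98 elongated) plus label. Cell counts and percentages of each type reported.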

Data set [16] has as its system N13. Description: Cytotoxicity in CM-Dil-labeled mouse N13 cells co-cultured with rat F98 cells assessed as increase in number of mouse N13 cells upto 100 ug/ml measured after 24 hrs by bright-field microscopy. It counts as functional, cell-based. The settings on record: dose <= 100.0 µg/ml. The gist of the method:
as §2

Data set [17] relates to N13. As to the kind of experiment: Induction of apoptosis in mouse N13 cells assessed as accumulation at sub G0/G1 phase at 100 ug/ml incubated for 24 hrs by flow cytometry. It counts as functional, cell-based. The settings on record: dose 100.0 µg/ml. The method, boiled down:
(§3)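 N13 or F98 cells exposed to 100 µg/mL for 24 h, untreated cells as controls. DNA content measured by flow cytometry. The fraction in the sub-G0/1 region taken as apoptotic cells.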
On the technique in general: In flow cytometry, cells or beads pass a laser one at a time.

In data set [18] the test system is F98. As to the kind of experiment: Induction of apoptosis in rat F98 cells assessed as accumulation at sub G0/G1 phase at 100 ug/ml incubated for 24 hrs by flow cytometry relative to control. It counts as functional. The settings on record: dose 100 µg/ml. The method, boiled down: as §3
Data set [19] in a line: Toxicity in rat assessed as brain injury administered locally in caudate nucleus of brain measured after 30 days by MRI analysis. The conditions noted are these: in vivo, other, 720 h, route it, time 30 day. It counts as tissue-based. The gist of the method: (§4)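 Non-tumor-bearing rats given a local injection into the caudate nucleus; PBS injected at the same site as control. Brain injury checked by in vivo MRI up to 30 days. Animals watched for external signs of pain or suffering. Survival monitored for 30 days.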

A short description of data set [20]: Toxicity in rat assessed as signs of pain administered locally in caudate nucleus of brain measured after 30 days. Type of data set: tissue-based. The settings on record: in vivo, other, 720 h, route it, time 30 day. The gist of the method:
as §4

The nature of data set [21]: Toxicity in rat assessed as signs of suffering administered locally in caudate nucleus of brain measured after 30 days. It counts as tissue-based. The settings on record: in vivo, other, 720 h, route it, time 30 day. The method, boiled down:
as §4

Data set [22] in a line: Toxicity in rat assessed as survival rate administered locally in caudate nucleus of brain measured after 30 days relative to control. Type of data set: tissue-based. The conditions noted are these: in vivo, route it, time 30 day. The gist of the method:
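Non-tumor-bearing rats received compound by local injection into the caudate nucleus, with PBS injected into the same region as control. Brains were imaged by in vivo MRI (9.4 T) before and 30 days after injection. Animals were watched for signs of pain, and survival over 30 days was plotted as Kaplan-Meier.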

The subject of data set [23] is F98. As to the kind of experiment: Antitumor activity against rat F98 cells xenografted in Fisher rat assessed as necrotic/apoptotic tumor cells at 5 mg/kg, IT measured after 2 days by MRI analysis. It counts as functional, organism-based. The settings on record: time 2.0 day.
The test system of data set [24] is F98. As to the kind of experiment: Antitumor activity against rat F98 cells xenografted in Fisher rat assessed as average tumor volume at 5 mg/kg, IT measured after 2 days by MRI analysis (reference value: 845 mm^3). Type of data set: functional. The settings on record: time 2 day.
Data set [25] is described as follows: Toxicity in Fisher rat xenografted with rat F98 cells assessed as animal survival at 5 mg/kg, IT measured for 5 days. It counts as organism-based. The conditions noted are these: in vivo, other, 120 h, time 5 day. The method, boiled down: (§5)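 F98 glioma cells implanted in rats per an earlier protocol. Tumor volume followed by T₂-weighted MRI (9.4 T, turbo-RARE, TE 33 ms, TR 2500 ms) on days 3, 5, 8, 10, 12 and 15. On day 10 (mean tumor about 325 mm³), compound in PBS was given intratumorally at 5 mg/kg; PBS alone was the control. Survival was plotted as Kaplan-Meier.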

The test system of data set [26] is F98. Description: Antitumor activity against rat F98 cells xenografted in Fisher rat assessed as average tumor volume at 5 mg/kg, IT measured after 5 days by MRI analysis. It counts as functional. The conditions noted are these: time 5 day.
A short description of data set [27]: Toxicity in Fisher rat xenografted with rat F98 cells assessed as animal survival at 5 mg/kg, IT measured for 16 days. Type of data set: organism-based. The settings on record: in vivo, other, 384 h, time 16 day. The method, boiled down: as §5

SMILES strings stand for the structures. Calls of active or inactive are those of the source. No cut-off for these calls is given here.

The IC50 is the concentration that inhibits the measured activity by half.

In the case of `CCOC(=O)C[C@H](N)c1cc([N+](=O)[O-])ccc1O`, the values for the viability at 0.34 µM (in data set [1]; with F98 [3]) were 30% and 20%, respectively. Moreover, the IC50 turned out to be 660 µM in data set [2] and 1140 µM with F98 [4].
Consider `N[C@H]1CC(=O)Oc2ccccc21`, for which the viability at 0.5 µM turned out to be 15% in [5] and 55% with F98 [6]. For the same compound, the IC50 is 1570 µM in data set [2] and 480 µM in the data set on F98 [4].
In the case of `CCOC(=O)C[C@H](N)c1ccc(OC)cc1O`, the figures for the viability at 0.36 µM (in data set [7]; in the data set with F98 [8]) were 55% and 45%, respectively. For the same compound, the IC50 in data set [2] stood at 340 µM; in the data set with F98 [4] it was 470 µM.
Regarding `CCOC(=O)C[C@@H](N)c1ccccc1O`, the viability at 0.4 µM in data set [9] amounted to 40%; in the data set with F98 [10], 35%. Besides, the IC50 in [2] was 450 µM; in the data set on F98 [4] it was 780 µM.
For `CCOC(=O)C[C@H](N)c1cc(Br)cc(OC)c1O`, the viability at 0.28 µM (in data set [11]; in the data set with F98 [12]) was 60% in each case. Moreover, the IC50 in [2] worked out at 220 µM; in the data set with F98 [4], 170 µM.
For the compound `CCOC(=O)C[C@H](N)c1cc(Br)ccc1O`, the viability at 0.31 µM in [13] is 40%; with F98 [14], 60%. The IC50 in [2] came out at 500 µM; in the data set with F98 [4], 210 µM.
As for `CCOC(=O)C[C@H](N)c1cc(OC)ccc1O`, the figures for the viability at 0.36 µM (in data set [7]; with F98 [8]) were 70% and 5%, respectively. Further, in data set [2], the IC50 is 40 µM.
Consider `CCOC(=O)C[C@H](N)c1ccccc1O.Cl`, for which the values for the viability at 0.4 µM (in data set [9]; in the data set on F98 [10]) were 0% and 60%, respectively. In addition, in the data set on F98 [4], the IC50 was determined as 140 µM. The Activity result was “Dose-Dependent Effect” with F98 [15]; 42% in the data set on F98 [18]; “Non-Toxic” in data set [19]; “Non-Toxic” in data set [20]; “Non-Toxic” in [21]; 370 mm3 with F98 [24]. For the same compound, the results for the Activity entry (in data set [25]; with F98 [26]; in [27]) were “Non-Toxic”, 815 mm3 and “Non-Toxic”, respectively. Besides, the result in the data set with N13 [16] and in the data set on F98 [23] was Active. In addition, in the data set on N13 [17], the outcome was inactive. The survival at 720 h in [22] turned out to be 100%.

The record behind these values is ChEMBL document CHEMBL5352420, “Enantioselective synthesis of 4-amino-3,4-dihydrocoumarins and their non-cyclic hydroxyester precursors: Biological evaluation for the treatment of glioblastoma multiforme” (Eur J Med Chem, 2022).
